Data published in ChEMBL document CHEMBL3244396, “Synthesis and antileukemic activity of 5-substituted 2,3-dihydro-6,7-bis(hydroxymethyl)-1H-pyrrolizine diesters” (J Med Chem, 1977).

Experiments:
L1210 = assay: Antileukemic activity against mouse L1210 cells allografted in female BDF1 mouse assessed as change in body weight at 100 mg/kg, ip administered daily for 9 days as Klucel suspension starting 24 hrs after tumor inoculation; assay type: functional; details: route intraperitoneal
Outline: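 Ascitic fluid carrying L1210 cells was inoculated ip. Compound was given ip as a Klucel (hydroxypropylcellulose) suspension in nine daily doses, starting 24 h after inoculation. Body-weight difference (treated minus control) was recorded on day 5. Survival was scored as %T/C of mean survival time.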

Mus musculus [1] = assay: Toxicity in female BDF1 mouse allografted with mouse L1210 cells assessed as animal survival at 50 mg/kg, ip administered daily for 9 days as Klucel suspension starting 24 hrs after tumor inoculation measured on fifth day; assay type: organism-based; parameters: dose 50 mg/kg, route intraperitoneal; details: in vivo
Outline: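 L1210 leukemia passaged as ascitic fluid and inoculated ip. Test agent given ip as a Klucel (hydroxypropylcellulose) suspension, nine daily doses starting 24 h after tumor inoculation. Acute toxicity read as toxicity-day survivors per group (out of 6), recorded on day 5. Animal weight difference T − C was also recorded. Follows NCI screening protocols.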

Mus musculus [2] = assay: Toxicity in female BDF1 mouse allografted with mouse P388 cells assessed as animal survival at 25 mg/kg, ip administered daily for 9 days as Klucel suspension starting 24 hrs after tumor inoculation; assay type: organism-based; parameters: dose 25 mg/kg, route intraperitoneal; details: in vivo
Outline: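 P-388 leukemia ascitic fluid inoculated ip. Compound given ip as a suspension in Klucel (hydroxypropylcellulose), once daily for nine doses beginning 24 h post-inoculation. Acute toxicity assessed as toxicity-day survivors per group. Survival was followed up to 30 days, with 30-day survival counted as "cure". Follows NCI screening protocols.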

P388 [3] = assay: Antitumor activity against mouse P388 cells allografted in male CDF1 mouse assessed as disease cures by measuring 30-days host survival at 50 mg/kg, ip administered daily for 9 days as Klucel suspension starting 24 hrs after tumor inoculation relative to control; assay type: functional; details: route intraperitoneal
Outline: (§1)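 P388 leukemia given as an ascitic fluid cell inoculum, ip, to mice of the strain and sex in each line. Nine daily ip doses were given in a Klucel (hydroxypropylcellulose) suspension, starting 24 h after inoculation. Read-out is median survival time as %T/C, with >125 taken as significant; a "cure" means 30-day survival.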

P388 [4] = assay: Antitumor activity against mouse P388 cells allografted in male CDF1 mouse assessed as disease cures by measuring 30-days host survival at 6.25 mg/kg, ip administered daily for 9 days as Klucel suspension starting 24 hrs after tumor inoculation relative to control; assay type: functional; details: route intraperitoneal; outline: as §1
P388 [5] = assay: Antitumor activity against mouse P388 cells allografted in female BDF1 mouse assessed as disease cures by measuring 30-days host survival at 12.5 mg/kg, ip administered daily for 9 days as Klucel suspension starting 24 hrs after tumor inoculation relative to control; assay type: functional; details: route intraperitoneal; outline: as §1
P388 [6] = assay: Antitumor activity against mouse P388 cells allografted in male CDF1 mouse assessed as change in body weight at 25 mg/kg, ip administered daily for 9 days as Klucel suspension starting 24 hrs after tumor inoculation; assay type: functional; details: route intraperitoneal
Outline: (§2)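 Ascitic fluid carrying P388 cells was inoculated ip. Compound was given ip in nine daily doses, starting 24 h after inoculation, in Klucel (hydroxypropylcellulose) suspension or in saline with Tween-80. Body-weight difference (treated minus control) was recorded on day 5. Survival was scored as %T/C of median survival time, and 30-day survival counted as cure.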

P388 [7] = assay: Antitumor activity against mouse P388 cells allografted in female CDF1 mouse assessed as change in body weight at 200 mg/kg, ip administered daily for 9 days as Klucel suspension starting 24 hrs after tumor inoculation; assay type: functional; details: route intraperitoneal; outline: as §2
P388 [8] = assay: Antitumor activity against mouse P388 cells allografted in female BDF1 mouse assessed as change in body weight at 25 mg/kg, ip administered daily for 9 days as Klucel suspension starting 24 hrs after tumor inoculation; assay type: functional; details: route intraperitoneal; outline: as §2
P388 [9] = assay: Antitumor activity against mouse P388 cells allografted in female BDF1 mouse assessed as change in body weight at 12.5 mg/kg, ip administered daily for 9 days as Klucel suspension starting 24 hrs after tumor inoculation; assay type: functional; details: route intraperitoneal; outline: as §2
P388 [10] = assay: Antitumor activity against mouse P388 cells allografted in female BDF1 mouse assessed as change in body weight at 6.25 mg/kg, ip administered daily for 9 days as Klucel suspension starting 24 hrs after tumor inoculation; assay type: functional; details: route intraperitoneal; outline: as §2

Question: Which Activity (L1210) does the source give for `CC(=O)OCc1c(COC(C)=O)c(-c2ccccc2)n2c1CCC2` here?
Answer: Its Activity is -2.3 g.

Question: What about the Activity (Mus musculus [1]) of the same molecule?
Answer: Its Activity is “Non-toxic”.

Question: And the Activity (Mus musculus [2])?
Answer: The Activity was “Non-toxic”.

Question: What about the T/C (P388 [3]) of the same molecule?
Answer: The T/C was 87%.

Question: And the T/C (P388 [4])?
Answer: Its T/C is 125%.

Question: What about the T/C (P388 [5]) of the same molecule?
Answer: The T/C was 126%.

Question: What about the Activity (P388 [6]) of the same molecule?
Answer: The Activity was -1.2 g.

Question: And the Activity (P388 [7])?
Answer: The Activity was 0.5 g.

Question: What about the Activity (P388 [8]) of the same molecule?
Answer: The Activity was -2 g.

Question: And the Activity (P388 [9])?
Answer: The Activity was -1.2 g.

Question: And the Activity (P388 [10])?
Answer: The Activity was -0.4 g.
